In ChEMBL document CHEMBL1146234, “Synthesis and biological evaluation of N-pyrazolyl-N'-alkyl/benzyl/phenylureas: a new class of potent inhibitors of interleukin 8-induced neutrophil chemotaxis” (J Med Chem, 2007) one finds Activity data, which are given here for three molecules.

Activity calls are given as the source filed them. No cut-off for these calls is given here.

Experiment [1] deals with T1, C-X-C chemokine receptor type 2 (Homo sapiens) (UniProt P25025).
T1 sequence (whole entry): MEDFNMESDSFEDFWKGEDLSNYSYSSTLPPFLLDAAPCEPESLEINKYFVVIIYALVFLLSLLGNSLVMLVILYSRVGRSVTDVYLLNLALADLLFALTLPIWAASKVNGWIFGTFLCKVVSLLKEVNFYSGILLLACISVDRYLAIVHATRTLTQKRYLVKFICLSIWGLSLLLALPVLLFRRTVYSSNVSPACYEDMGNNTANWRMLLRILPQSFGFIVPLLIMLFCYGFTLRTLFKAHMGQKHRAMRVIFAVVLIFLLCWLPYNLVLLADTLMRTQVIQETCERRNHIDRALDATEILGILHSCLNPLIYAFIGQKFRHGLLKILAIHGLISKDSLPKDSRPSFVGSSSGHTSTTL
Kind of experiment: Binding affinity to CXCR2.

Experiment [2] deals with T2, C-C chemokine receptor type 1 (Homo sapiens) (UniProt P32246).
T2 sequence (whole entry): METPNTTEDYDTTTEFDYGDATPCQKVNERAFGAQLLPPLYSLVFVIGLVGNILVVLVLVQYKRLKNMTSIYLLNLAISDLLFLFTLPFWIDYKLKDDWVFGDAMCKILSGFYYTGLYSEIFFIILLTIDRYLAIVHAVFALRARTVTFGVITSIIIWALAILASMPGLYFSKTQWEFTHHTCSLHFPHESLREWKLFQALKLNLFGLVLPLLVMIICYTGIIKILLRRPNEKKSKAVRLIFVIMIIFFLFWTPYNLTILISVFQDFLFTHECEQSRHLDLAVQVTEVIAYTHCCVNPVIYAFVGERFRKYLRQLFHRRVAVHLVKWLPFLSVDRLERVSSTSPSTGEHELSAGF
As to the kind of experiment: Binding affinity to CCR1.

Experiment [3] has as its target T3, C-C chemokine receptor type 3 (Homo sapiens) (UniProt P51677).
T3 sequence (whole entry): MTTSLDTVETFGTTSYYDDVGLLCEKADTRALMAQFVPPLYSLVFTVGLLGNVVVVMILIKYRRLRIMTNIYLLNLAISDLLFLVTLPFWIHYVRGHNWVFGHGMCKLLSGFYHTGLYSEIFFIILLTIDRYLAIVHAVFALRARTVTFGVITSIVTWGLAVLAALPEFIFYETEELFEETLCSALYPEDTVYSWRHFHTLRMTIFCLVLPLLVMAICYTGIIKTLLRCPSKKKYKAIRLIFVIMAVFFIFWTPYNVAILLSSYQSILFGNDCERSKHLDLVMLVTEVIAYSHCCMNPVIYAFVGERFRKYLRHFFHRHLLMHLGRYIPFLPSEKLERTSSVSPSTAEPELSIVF
Kind of experiment: Binding affinity to CCR3.

For the next experiment, the system named is Neutrophil. As to the kind of experiment: Cytotoxicity against human neutrophils assessed as viable cells after 2 hrs. The class given is functional. Further details: concentration or dose not given beside the values. The essentials:
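Human neutrophils (2 × 10⁶/mL) from healthy donors were incubated 2 h at 37 °C under CO₂ in HBSS:PBS (3:1) with 1 mg/mL BSA, with compounds. Membrane integrity was read by fluorescein diacetate/ethidium bromide staining for 10 min at room temperature, under UV dark-field microscopy. Green cells were scored viable; red nuclei were scored necrotic.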

In experiment [4] the target is Tyrosine-protein kinase Fgr (Homo sapiens) (UniProt P09769). Kind of experiment: Binding affinity to Fgr.
The target in experiment [5] is Tyrosine-protein kinase HCK (Homo sapiens) (UniProt P08631). Kind of experiment: Binding affinity to Hck.
In experiment [6] the target is Mitogen-activated protein kinase 14 (Homo sapiens) (UniProt Q16539). Kind of experiment: Binding affinity to p38alpha.
For experiment [7], the target named is Mitogen-activated protein kinase 11 (Homo sapiens) (UniProt Q15759). As to the kind of experiment: Binding affinity to p38beta2.
Experiment [8] concerns the target T4, Mitogen-activated protein kinase 13 (Homo sapiens) (UniProt O15264).
T4 sequence (whole entry): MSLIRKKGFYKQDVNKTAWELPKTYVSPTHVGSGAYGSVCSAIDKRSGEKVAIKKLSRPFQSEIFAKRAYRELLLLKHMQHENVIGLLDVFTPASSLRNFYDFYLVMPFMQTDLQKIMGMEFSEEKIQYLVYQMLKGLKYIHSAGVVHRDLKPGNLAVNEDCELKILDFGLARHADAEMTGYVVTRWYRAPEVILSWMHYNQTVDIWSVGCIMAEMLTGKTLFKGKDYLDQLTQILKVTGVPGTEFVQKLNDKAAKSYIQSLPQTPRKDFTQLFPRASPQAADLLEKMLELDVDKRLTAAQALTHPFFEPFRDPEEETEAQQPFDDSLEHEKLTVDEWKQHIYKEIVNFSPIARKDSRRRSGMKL
Kind of experiment: Binding affinity p38delta.

Experiment [9] has as its target T5, Mitogen-activated protein kinase 12 (Homo sapiens) (UniProt P53778).
T5 sequence (whole entry): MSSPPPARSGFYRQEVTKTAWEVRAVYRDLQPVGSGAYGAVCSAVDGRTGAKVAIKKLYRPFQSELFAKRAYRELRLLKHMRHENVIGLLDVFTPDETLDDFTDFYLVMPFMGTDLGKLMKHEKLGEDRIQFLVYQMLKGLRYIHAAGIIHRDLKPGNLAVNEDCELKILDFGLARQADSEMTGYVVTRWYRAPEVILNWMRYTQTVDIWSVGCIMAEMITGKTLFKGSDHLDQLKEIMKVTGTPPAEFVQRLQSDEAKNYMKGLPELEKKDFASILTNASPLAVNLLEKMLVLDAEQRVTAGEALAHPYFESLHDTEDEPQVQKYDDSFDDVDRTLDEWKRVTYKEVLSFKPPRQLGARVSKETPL
As to the kind of experiment: Binding affinity to p38-gamma.

The target in experiment [10] is Mitogen-activated protein kinase 3 (Homo sapiens) (UniProt P27361). Kind of experiment: Binding affinity to ERK1.
Experiment [11] concerns the target Mitogen-activated protein kinase 1 (Homo sapiens) (UniProt P28482). As to the kind of experiment: Binding affinity to ERK2.
For experiment [12], the target named is Mitogen-activated protein kinase 8 (Homo sapiens) (UniProt P45983). As to the kind of experiment: Binding affinity to JNK1.
Experiment [13] addresses Mitogen-activated protein kinase 9 (Homo sapiens) (UniProt P45984). Kind of experiment: Binding affinity to JNK2.
Experiment [14] has as its target RAC-alpha serine/threonine-protein kinase (Homo sapiens) (UniProt P31749). Kind of experiment: Binding affinity to Akt1.
In experiment [15] the target is T6, C-X-C chemokine receptor type 1 (Homo sapiens) (UniProt P25024).
T6 sequence (whole entry): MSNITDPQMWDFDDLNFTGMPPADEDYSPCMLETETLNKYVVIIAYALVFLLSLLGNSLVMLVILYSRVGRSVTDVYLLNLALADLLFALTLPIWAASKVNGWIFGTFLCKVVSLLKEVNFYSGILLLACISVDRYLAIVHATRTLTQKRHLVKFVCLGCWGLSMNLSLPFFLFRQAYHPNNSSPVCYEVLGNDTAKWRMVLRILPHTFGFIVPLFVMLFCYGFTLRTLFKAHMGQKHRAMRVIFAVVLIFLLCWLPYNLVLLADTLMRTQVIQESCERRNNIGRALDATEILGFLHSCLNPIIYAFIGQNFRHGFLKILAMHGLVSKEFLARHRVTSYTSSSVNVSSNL
Kind of experiment: Binding affinity to CXCR1.

Mitogen-activated protein kinase 8 (Homo sapiens), sequence (P45983 whole entry): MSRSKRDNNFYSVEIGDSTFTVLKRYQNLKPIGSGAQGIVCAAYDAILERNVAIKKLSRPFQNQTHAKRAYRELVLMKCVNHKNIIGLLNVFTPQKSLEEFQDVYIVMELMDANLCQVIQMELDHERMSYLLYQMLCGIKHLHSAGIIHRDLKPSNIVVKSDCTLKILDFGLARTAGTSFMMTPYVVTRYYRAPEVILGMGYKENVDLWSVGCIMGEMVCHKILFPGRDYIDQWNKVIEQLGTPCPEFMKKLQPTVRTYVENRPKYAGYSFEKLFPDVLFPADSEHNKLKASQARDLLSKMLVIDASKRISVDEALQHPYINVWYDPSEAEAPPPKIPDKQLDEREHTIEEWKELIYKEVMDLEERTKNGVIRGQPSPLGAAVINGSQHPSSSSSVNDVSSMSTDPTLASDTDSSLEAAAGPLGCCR
Tyrosine-protein kinase Fgr (Homo sapiens), sequence (P09769 2-529 limits assumed): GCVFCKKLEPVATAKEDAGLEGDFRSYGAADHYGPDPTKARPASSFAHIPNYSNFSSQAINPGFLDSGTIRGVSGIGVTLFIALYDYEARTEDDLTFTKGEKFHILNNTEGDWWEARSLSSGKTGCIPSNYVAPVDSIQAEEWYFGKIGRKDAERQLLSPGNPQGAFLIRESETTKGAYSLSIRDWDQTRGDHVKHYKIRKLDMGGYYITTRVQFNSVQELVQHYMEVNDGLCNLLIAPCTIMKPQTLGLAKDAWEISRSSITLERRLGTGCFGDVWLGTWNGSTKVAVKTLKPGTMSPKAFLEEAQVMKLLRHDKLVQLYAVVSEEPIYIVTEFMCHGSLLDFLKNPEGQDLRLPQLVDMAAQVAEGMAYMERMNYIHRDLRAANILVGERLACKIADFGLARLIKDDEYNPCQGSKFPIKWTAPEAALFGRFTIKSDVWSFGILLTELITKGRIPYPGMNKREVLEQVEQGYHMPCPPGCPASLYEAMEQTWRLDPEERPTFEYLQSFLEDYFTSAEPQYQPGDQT
Mitogen-activated protein kinase 3 (Homo sapiens), sequence (P27361 whole entry): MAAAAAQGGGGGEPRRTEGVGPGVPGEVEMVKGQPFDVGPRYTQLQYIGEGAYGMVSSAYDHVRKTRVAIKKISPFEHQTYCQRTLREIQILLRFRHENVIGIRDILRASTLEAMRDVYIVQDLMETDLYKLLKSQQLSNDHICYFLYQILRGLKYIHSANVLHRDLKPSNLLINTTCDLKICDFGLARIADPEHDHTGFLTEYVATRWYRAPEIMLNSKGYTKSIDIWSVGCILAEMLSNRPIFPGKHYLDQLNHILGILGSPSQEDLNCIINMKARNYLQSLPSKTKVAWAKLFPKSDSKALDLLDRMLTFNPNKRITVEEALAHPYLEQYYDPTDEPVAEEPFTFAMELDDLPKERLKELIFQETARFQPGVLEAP
Mitogen-activated protein kinase 11 (Homo sapiens), sequence (Q15759 whole entry): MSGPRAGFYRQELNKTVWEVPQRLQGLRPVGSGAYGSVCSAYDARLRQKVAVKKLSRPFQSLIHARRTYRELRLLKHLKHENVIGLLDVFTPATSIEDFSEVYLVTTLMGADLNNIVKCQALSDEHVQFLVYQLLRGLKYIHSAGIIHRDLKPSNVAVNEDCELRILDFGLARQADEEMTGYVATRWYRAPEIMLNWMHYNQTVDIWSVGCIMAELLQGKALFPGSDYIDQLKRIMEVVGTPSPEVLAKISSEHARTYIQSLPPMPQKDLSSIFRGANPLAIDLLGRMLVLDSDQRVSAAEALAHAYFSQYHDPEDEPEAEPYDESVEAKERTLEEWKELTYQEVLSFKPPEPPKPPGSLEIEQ
Mitogen-activated protein kinase 9 (Homo sapiens), sequence (P45984 whole entry, looked up): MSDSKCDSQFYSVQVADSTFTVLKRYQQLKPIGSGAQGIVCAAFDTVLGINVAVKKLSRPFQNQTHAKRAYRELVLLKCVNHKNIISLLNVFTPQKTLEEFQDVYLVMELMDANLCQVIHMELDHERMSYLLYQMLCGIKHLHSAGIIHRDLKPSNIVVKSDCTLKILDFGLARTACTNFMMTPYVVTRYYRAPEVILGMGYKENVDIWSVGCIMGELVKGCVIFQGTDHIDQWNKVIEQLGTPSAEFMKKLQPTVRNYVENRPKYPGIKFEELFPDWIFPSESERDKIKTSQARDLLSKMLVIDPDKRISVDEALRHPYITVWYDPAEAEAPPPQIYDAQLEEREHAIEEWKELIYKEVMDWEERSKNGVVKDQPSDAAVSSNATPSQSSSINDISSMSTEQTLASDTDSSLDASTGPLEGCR
Mitogen-activated protein kinase 14 (Homo sapiens), sequence (Q16539 whole entry): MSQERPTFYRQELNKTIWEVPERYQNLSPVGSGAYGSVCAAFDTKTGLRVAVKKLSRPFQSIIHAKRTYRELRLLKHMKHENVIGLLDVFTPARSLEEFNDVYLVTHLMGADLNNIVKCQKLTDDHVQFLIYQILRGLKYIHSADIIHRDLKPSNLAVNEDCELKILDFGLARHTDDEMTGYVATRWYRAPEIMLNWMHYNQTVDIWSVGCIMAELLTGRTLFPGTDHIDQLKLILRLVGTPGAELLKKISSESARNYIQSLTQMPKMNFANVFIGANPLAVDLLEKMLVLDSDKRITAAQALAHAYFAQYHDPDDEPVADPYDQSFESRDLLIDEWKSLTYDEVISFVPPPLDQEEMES
Tyrosine-protein kinase HCK (Homo sapiens), sequence (P08631 2-526 limits assumed): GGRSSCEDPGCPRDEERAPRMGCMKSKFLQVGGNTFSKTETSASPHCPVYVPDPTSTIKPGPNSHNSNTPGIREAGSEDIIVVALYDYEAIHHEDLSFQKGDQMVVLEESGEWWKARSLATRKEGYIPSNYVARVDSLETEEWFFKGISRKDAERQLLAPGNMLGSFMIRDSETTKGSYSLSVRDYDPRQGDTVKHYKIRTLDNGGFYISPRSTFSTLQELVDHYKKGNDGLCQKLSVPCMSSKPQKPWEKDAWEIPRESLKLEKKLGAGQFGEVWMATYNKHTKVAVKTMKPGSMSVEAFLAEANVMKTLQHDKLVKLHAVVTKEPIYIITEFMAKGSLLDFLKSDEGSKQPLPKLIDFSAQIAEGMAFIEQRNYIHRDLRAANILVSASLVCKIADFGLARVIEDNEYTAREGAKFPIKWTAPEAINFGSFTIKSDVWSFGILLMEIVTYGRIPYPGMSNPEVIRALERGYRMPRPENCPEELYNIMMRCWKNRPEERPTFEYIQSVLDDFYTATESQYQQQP
RAC-alpha serine/threonine-protein kinase (Homo sapiens), sequence (P31749 whole entry): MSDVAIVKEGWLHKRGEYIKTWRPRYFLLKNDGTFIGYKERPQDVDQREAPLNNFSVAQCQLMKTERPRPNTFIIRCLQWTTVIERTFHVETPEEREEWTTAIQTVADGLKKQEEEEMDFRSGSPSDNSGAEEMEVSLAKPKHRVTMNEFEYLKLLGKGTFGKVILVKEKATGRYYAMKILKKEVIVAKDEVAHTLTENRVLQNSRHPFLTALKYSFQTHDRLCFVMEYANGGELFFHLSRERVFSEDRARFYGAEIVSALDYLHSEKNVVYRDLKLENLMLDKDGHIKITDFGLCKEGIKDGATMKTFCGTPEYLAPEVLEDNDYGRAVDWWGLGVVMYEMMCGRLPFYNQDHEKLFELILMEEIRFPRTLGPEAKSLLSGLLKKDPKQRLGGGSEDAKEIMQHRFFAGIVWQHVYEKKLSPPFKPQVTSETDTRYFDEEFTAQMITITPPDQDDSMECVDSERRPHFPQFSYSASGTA
Mitogen-activated protein kinase 1 (Homo sapiens), sequence (P28482 whole entry): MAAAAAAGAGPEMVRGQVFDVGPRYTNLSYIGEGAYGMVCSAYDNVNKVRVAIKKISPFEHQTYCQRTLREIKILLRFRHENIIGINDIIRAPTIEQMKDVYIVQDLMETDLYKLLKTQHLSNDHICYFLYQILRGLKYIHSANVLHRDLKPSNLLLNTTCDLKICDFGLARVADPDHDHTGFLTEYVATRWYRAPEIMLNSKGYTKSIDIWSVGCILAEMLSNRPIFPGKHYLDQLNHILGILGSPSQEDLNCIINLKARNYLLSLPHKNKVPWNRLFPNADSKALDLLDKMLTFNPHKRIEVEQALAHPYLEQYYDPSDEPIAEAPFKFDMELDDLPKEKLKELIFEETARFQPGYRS

With `CCOC(=O)c1cnn(CC(O)c2ccccc2)c1NC(=O)NC(C)C` (stereo not drawn), the result in [1], in experiment [2], in experiment [3], in experiment [4], in experiment [5] and in experiment [6] was inactive. Besides, the outcome in [7], in experiment [8], in experiment [9], in experiment [10], in experiment [11] and in experiment [12] was inactive. Further, the outcome in [13], in experiment [14] and in experiment [15] was inactive. In addition, the Activity in the experiment with Neutrophil was 90%.

With `CCOC(=O)c1cnn(CC(O)c2ccccc2)c1NC(=O)Nc1ccccc1` (stereo not drawn), the outcome in experiment [1], in [2], in experiment [3], in experiment [4], in [5] and in [6] was inactive. Also, the result in experiment [7], in experiment [8], in experiment [9], in experiment [10], in [11] and in [12] was inactive. Further, the result in experiment [13], in [14] and in experiment [15] was inactive. In the experiment on Neutrophil, the Activity was determined as 90%.

For the molecule `CCOC(=O)c1cnn(CC(O)c2ccccc2)c1NC(=O)NCc1ccccc1` (stereo not drawn), the result in experiment [1], in experiment [2], in experiment [3], in experiment [4], in experiment [5] and in experiment [6] was inactive. The result in [7], in experiment [8], in experiment [9], in experiment [10], in experiment [11] and in experiment [12] was inactive. In addition, the outcome in experiment [13], in experiment [14] and in experiment [15] was inactive. The Activity in the experiment with Neutrophil was 90%.
